Assay outcomes as filed in PubChem.
This is one part of a sample in which hits are shown more often than they occur.
Tcruzi prolif: blocks T. cruzi growth in NIH3T3 culture; T. cruzi beta-gal in NIH3T3, GalScreen luminescence, 90 h; inhibition, % at 8.34 µM; 77,000 compounds, 5.9% hits;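 active = mean inhibition above about 93%, with at least 55% of replicates each passing it, limit read from the data, passing the limit was not always enough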
IDH1 mut inh: blocks human IDH1 R132H reductase activity; diaphorase/resazurin fluorescence, 60 min; inhibition, % at 10 µM; 70,000 compounds, 0.18% hits; AID 624101; in the data active = inhibition above about 34%;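 also: 0% = DMSO and 100% = no enzyme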
KDM4C inh: blocks human GASC-1 (KDM4C) demethylase activity | 96,000 compounds, 0.15% hits | AID 720574 | inhibition, % at 12.5 µM | GST-KDM4C 2-372, H3K9me3 peptide, LANCE TR-FRET;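 active = mean replicate inhibition above about 25%, with at least 55% of replicates also reaching it, limit read from the data, passing the limit was not always enough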
Target sequence (Q9H3R0 2-372 limits assumed): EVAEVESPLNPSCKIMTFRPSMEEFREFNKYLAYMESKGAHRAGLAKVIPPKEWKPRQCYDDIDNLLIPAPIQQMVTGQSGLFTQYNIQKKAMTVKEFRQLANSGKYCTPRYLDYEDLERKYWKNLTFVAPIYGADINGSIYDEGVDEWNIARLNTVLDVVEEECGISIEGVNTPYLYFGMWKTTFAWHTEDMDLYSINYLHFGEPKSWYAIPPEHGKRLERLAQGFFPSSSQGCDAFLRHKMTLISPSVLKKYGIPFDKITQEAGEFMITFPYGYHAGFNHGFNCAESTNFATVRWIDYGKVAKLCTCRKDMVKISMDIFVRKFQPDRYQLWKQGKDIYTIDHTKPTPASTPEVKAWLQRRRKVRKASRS
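System: N-terminal GST-fused human GASC-1 (KDM4C) fragment, residues 2-372; amount: enzyme final amount 10 nM; incubation: reaction 30 min RT, detection step 1 h RT; medium: HEPES buffer, pH 7.5, plus ascorbate; technique: LANCE TR-FRET, Eu antibody, ULight-streptavidin, EDTA, ex 340 nm, em 618/671 nm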
Active calls of the source: *; . = not tested or not shown.

SMILES	Tcruzi prolif	IDH1 mut inh	KDM4C inh
C[C@@H]1CN([C@@H](C)CO)S(=O)(=O)c2ccc(C3=CCCCC3)cc2O[C@@H]1CN(C)Cc1cccnc1	.	38*	0
N#Cc1cccc(-c2ccc([C@@H]3[C@H](CO)N4CCCCN(C(=O)Nc5ccc(F)cc5)C[C@@H]34)cc2)c1	94	.	-1
CNC[C@@H]1Oc2ccc(NC(=O)Cc3ccccc3)cc2C(=O)N([C@@H](C)CO)C[C@H]1C	67	2	0
C[C@@H]1CN([C@@H](C)CO)S(=O)(=O)c2ccc(C3=CCCCC3)cc2O[C@H]1CN(C)C(=O)Cc1ccncc1	81	58*	-1
COCc1cn(CC[C@H]2CC[C@@H](NC(=O)c3ccc(F)cc3)[C@H](CO)O2)nn1	13	0	-2
C[C@@H]1CCCCO[C@@H](CN(C)C(=O)Nc2ccc(C(F)(F)F)cc2)[C@H](C)CN([C@@H](C)CO)C(=O)c2cc(NC(=O)Nc3ccc4c(c3)OCO4)ccc2O1	112*	3	-2
C[C@H]1CN([C@@H](C)CO)S(=O)(=O)c2ccc(C#CCN(C)C)cc2O[C@@H]1CN(C)Cc1ccncc1	97*	5	2
COc1ccc(CN(C)C[C@H]2Oc3ccc(NC(=O)Nc4cccc5ccccc45)cc3C(=O)N([C@@H](C)CO)C[C@H]2C)cc1	62	0	-3
COc1ccc2c3c([nH]c2c1)[C@H](CO)N(C(=O)NC(C)C)CC31CN(C(=O)c2ccncc2)C1	.	.	-2
C[C@@H]1CCCCO[C@@H](CN(C)S(=O)(=O)c2ccc(F)cc2)[C@@H](C)CN([C@@H](C)CO)C(=O)c2cc(NS(=O)(=O)c3ccccc3)ccc2O1	51	0	1
Cc1ccc(S(=O)(=O)Nc2ccc3c(c2)C(=O)N([C@@H](C)CO)C[C@H](C)[C@H](CN(C)S(=O)(=O)c2ccc(C)cc2)O3)cc1	57	.	-2
COc1ccccc1-c1cnc2c(c1)C(=O)N([C@H](C)CO)C[C@@H](C)[C@H](CN(C)C)O2	.	16	33*
C[C@@H]1CN([C@@H](C)CO)C(=O)c2cccc(NC(=O)c3nc4ccccc4s3)c2O[C@H]1CN(C)Cc1ccc(C(=O)Nc2ccccc2N)cc1	104*	.	0
COc1ccc(NC(=O)N(C)C[C@@H]2Oc3cc(-c4ccncc4)ccc3S(=O)(=O)N([C@H](C)CO)C[C@@H]2C)cc1	17	71*	37*
C[C@H](CO)N1C[C@H](C)[C@@H](CN(C)C(=O)Cc2ccccc2)OCCCC[C@H](C)Oc2ccc(NC(=O)Nc3ccc(C(F)(F)F)cc3)cc2C1=O	77	.	-3
O=C(C[C@@H]1CC[C@@H]2[C@H](COC[C@@H](O)CN2Cc2cc(F)ccc2F)O1)NCc1ccc(F)cc1	0	.	1
CCC(=O)Nc1ccc2c(c1)OC[C@H](C)N(C(=O)CN1CCOCC1)C[C@@H](C)[C@@H](OC)CN(C)C2=O	47	0	2
O=C(CN1CCOCC1)NCC[C@H]1CC[C@H](NC(=O)Nc2ccc(F)cc2)[C@H](CO)O1	-5	73*	69*
COCCNC(=O)[C@@H]1[C@@H](CO)[C@@H]2Cn3c(ccc(-c4ccc(F)cc4)c3=O)[C@H]1N2C(=O)NC(C)C	20	.	6
C[C@@H]1CN([C@H](C)CO)C(=O)c2cc(C#Cc3ccncc3)cnc2O[C@@H]1CN(C)C(=O)c1ccccc1F	.	36*	4
COCC(=O)N(C)C[C@H]1Oc2ncc(C#CC3(O)CCCC3)cc2C(=O)N([C@@H](C)CO)C[C@H]1C	30	13	31*
CC(C)(O)C#Cc1ccc([C@@H]2[C@H](CO)N3CCCCN(C(=O)c4ccc(F)cc4)C[C@@H]23)cc1	19	.	1
C[C@@H](O)C#Cc1ccc2c(c1)O[C@@H](CN(C)Cc1cncnc1)[C@@H](C)CN([C@@H](C)CO)S2(=O)=O	7	34*	36*
CC(C)C#Cc1ccc2c(c1)O[C@H](CN(C)C(=O)c1ccncc1)[C@H](C)CN([C@H](C)CO)S2(=O)=O	39	.	0
N#C[C@H]1N[C@H](CO)[C@H]1c1ccc(C#Cc2ccccc2F)cc1	84	.	-1
SMILES	Tcruzi prolif	IDH1 mut inh	KDM4C inh
CN(C)C(=O)C[C@@H]1CC[C@@H](NC(=O)c2ccc(F)cc2)[C@@H](CO)O1	43	0	0
Cc1noc(C)c1NC(=O)Nc1ccc2c(c1)CC(=O)N([C@H](C)CO)C[C@@H](C)[C@@H](CN(C)C(=O)Nc1ccc3c(c1)OCO3)O2	3	0	2
CCN(CC(=O)Nc1cccc([N+](=O)[O-])c1)S(=O)(=O)c1ccc(Cl)cc1	.	0	.
CCS(=O)(=O)Nc1ccc2c(c1)C(=O)N(C)[C@@H]1CC[C@@H](CC(=O)N[C@@H]3CCN(Cc4ccccc4)C3)O[C@@H]1CO2	27	.	0
COc1ccc(NC(=O)N(C)C[C@@H]2Oc3ccc(NC(=O)Nc4ccccc4)cc3CC(=O)N([C@@H](C)CO)C[C@H]2C)cc1	-8	59*	25
Cc1ccc(S(=O)(=O)N(C)C[C@@H]2Oc3ccc(NC(=O)c4ccncc4)cc3CC(=O)N([C@@H](C)CO)C[C@H]2C)cc1	39	-7	4
COc1ccc(CSc2ncn[nH]2)cc1[N+](=O)[O-]	.	0	.
C[C@@H]1CN([C@@H](C)CO)C(=O)Cc2cc(NS(=O)(=O)c3cccs3)ccc2O[C@@H]1CN(C)Cc1ccc2c(c1)OCO2	8	.	5
Cc1ccccc1S(=O)(=O)N1CCCCN2[C@H](CO)[C@@H](c3ccc(-c4cncnc4)cc3)[C@H]2C1	73	.	-1
COCC#Cc1ccc2c(c1)O[C@@H](CN(C)Cc1cccnc1)[C@@H](C)CN([C@@H](C)CO)S2(=O)=O	16	65*	44*
COCC(=O)N[C@@H]1C=C[C@@H](CC(=O)NCc2ccc(Cl)cc2)O[C@@H]1CO	-45	0	3
CC(=O)N1CC[C@@H]2[C@H](CO)Nc3ccc(-c4cccc(F)c4)cc3[C@@H]21	66	.	-1
COCC(=O)N(C)C[C@@H]1Oc2ncc(C#Cc3cccnc3)cc2C(=O)N([C@@H](C)CO)C[C@H]1C	58	11	37*
COc1cccc(S(=O)(=O)N2CCCCN3[C@H](CO)[C@H](c4ccc(C#CC(C)C)cc4)[C@@H]3C2)c1	88	.	-1
COc1ccc(NC(=O)N(C)C[C@H]2Oc3ccc(NC(=O)Nc4ccccc4)cc3CC(=O)N([C@H](C)CO)C[C@@H]2C)cc1	47	1	42*
COc1ccc(NC(=O)Nc2ccc3c(c2)C(=O)N([C@@H](C)CO)C[C@@H](C)[C@@H](CN(C)C)OCCCC[C@H](C)O3)cc1	27	3	-2
CCNC(=O)[C@@H]1[C@@H](CO)[C@@H]2Cn3c(ccc(-c4cccnc4)c3=O)[C@@H]2N1Cc1ccccc1	-1	.	5
C[C@@H]1CN([C@H](C)CO)C(=O)c2cc(NC(=O)Nc3ccc4c(c3)OCO4)ccc2O[C@@H](C)CCCCO[C@@H]1CN(C)S(=O)(=O)c1cccs1	64	0	-2
CN1C(=O)c2cc(NC(=O)C3CCOCC3)ccc2OC[C@@H]2O[C@H](CC(=O)NCc3ccc4c(c3)OCO4)CC[C@H]21	-101	.	13
